Screening results deposited in PubChem BioAssay by several laboratories.
Compounds with a hit are over-represented: about 1.6% of the library has one in this group of screens.
Neddylation inh: inhibitors of cullin neddylation, primary screen, biochemical, TR-FRET, uHTS, NAE and Ubc12 | AID 651699, 2012 | calls only at 25 µM | 360,000 tested, 0.58% active | NEDD8-conjugating enzyme Ubc12 (Homo sapiens) + NEDD8-activating enzyme E1 regulatory …; in the data active = inhibition above about 36%
proCasp3 act: activators of human procaspase-3 D3A mutant, primary screen, biochemical, absorbance, PC-3 D3A mutant, single concentration | Caspase-3 (Homo sapiens), P42574 | recombinant procaspase-3 D3A, Ac-DEVD-pNA absorbance 405 nm | activation, % at 8.5 µM | 330,000 tested, 0.11% active;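 active = activation above the mean of all tested compounds plus 3 SD, cut at about 21% in these data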
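Assay system: Procaspase-3 D3A mutant, all three cleavage aspartates alanine. Buffer or medium: Zinc-free HEPES saline buffer with Triton X-100. Times: 1 h compound preincubation, 2 h substrate hydrolysis at 25 °C. Measured by: 405 nm absorbance of p-nitroaniline, reads at 0 and 120 min. Read-out basis: percent activation relative to control range. Replicates: singlicate.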
proCasp7 act: procaspase-7 activators, primary screen, counter-screen for procaspase-3 activator project, biochemical, absorbance, HTS, human; Caspase-7 (Homo sapiens), P55210; recombinant procaspase-7, Ac-DEVD-pNA absorbance 405 nm; D23A/D198A/D206A triple mutant, cannot self-cleave; scale: DMSO 0, 5 µM enzyme 100; activation, % at 8.5 µM; 330,000 tested, 0.093% active;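 active = percent activation above the screen-wide mean plus 3 SD, cut at about 25% in these data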
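System: Procaspase-7 triple mutant (PC-7 D3A); measure: % activation from two-timepoint absorbance difference, scaled to controls; times: 1 h compound preincubation, 2 h substrate cleavage, 25 °C; also added: Ac-DEVD-pNA substrate, 400 µM as added; measured by: Epi-absorbance of released pNA at 405 nm, two timepoints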
proKLK7 act: proKLK7 zymogen activators, primary screen, biochemical, fluorescence intensity | purified proKLK7, EDANS-DABCYL substrate fluorescence; 100% is mature enzyme control, 0% vehicle | activation, % at 7 µM | 370,000 tested, 0.9% active | AID 652039, 2013;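 active = activation above the mean of all tested compounds plus 3 SD, computed per campaign excluding outliers beyond control limits, cut at about 13% in these data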
Target sequence (P49862 whole entry, looked up): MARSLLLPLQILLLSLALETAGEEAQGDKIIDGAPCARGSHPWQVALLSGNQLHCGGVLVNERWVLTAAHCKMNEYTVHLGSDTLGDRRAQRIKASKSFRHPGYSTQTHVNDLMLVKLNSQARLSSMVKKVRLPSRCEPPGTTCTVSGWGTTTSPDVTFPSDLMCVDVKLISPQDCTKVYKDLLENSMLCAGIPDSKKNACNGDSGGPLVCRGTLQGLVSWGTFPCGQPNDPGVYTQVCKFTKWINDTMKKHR
KLK7 act conf: proKLK7 zymogen activators, confirmation, biochemical, fluorescence intensity, triplicate; 3,200 tested, 68% active; purified proKLK7, EDANS-DABCYL substrate fluorescence; scaled: vehicle 0, mature enzyme 100; activation, % at 7 µM; shares compounds with proKLK7 act;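 active = activation, as change over the incubation, above the mean of all tested compounds plus 3 SD, cut at about 13% in these data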
EDANS interfere: EDANS-DABCYL substrate optical interference, artefact control for kallikrein-7 zymogen activator project, biochemical, fluorescence intensity, high throughput | shares compounds with proKLK7 act | no enzyme, 4 h; solvent 0%, active enzyme control 100% | activation, % at 7 µM | 3,200 tested, 80% active;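 active = activation above the all-compound mean plus 3 SD, ignoring values outside control-based bounds, cut at about 4.8% in these data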;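 note: value is the 4 h activation minus the activation read at time zero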
Numbers stand for hits; i = inactive; nt = not tested or not shown.

SMILES | Neddylation inh | proCasp3 act | proCasp7 act | proKLK7 act | KLK7 act conf | EDANS interfere
Cc1ccc2nc(N3CCC(C(=O)O)CC3)nc(-c3ccccc3)c2c1 | nt | i | i | i | nt | nt
COc1ccc(CN2C[C@@H](CO)O[C@@H](n3cnc4c(NCc5ccc(F)cc5)ncnc43)C2)cc1 | i | nt | nt | i | nt | nt
COc1ccccc1N=c1oc2cc(O)ccc2cc1C(N)=O | nt | i | i | 39 | 18 | 23
COc1ccc(C)cc1S(=O)(=O)N1CCOCC1 | i | i | i | i | nt | nt
COc1cccc2c3c(c(C)nc12)CC(C)O3 (stereo not given) | nt | i | i | 48 | i | 12
CCN(CC)c1ncnc2c1ncn2[C@H]1CN(Cc2ccc(-c3ccccc3)cc2)C[C@@H](CO)O1 | i | nt | nt | i | nt | nt
CC(=O)Oc1cc2oc(=O)c3c(c2cc1Cl)CCC3 | nt | i | i | 74 | 340 | 403
Nc1nc2nccc(-c3ccco3)n2n1 | nt | i | i | 17 | 15 | 27
CCc1cc(=O)oc2c3c(cc(OCC(=O)NCCCC(=O)O)c12)OC(C)(C)CC3 | nt | i | i | 29 | 65 | 65
O=C(OCC(=O)N1CCN(C(=O)COC(=O)c2ccccc2NCCO)CC1)c1ccccc1NCCO | nt | nt | nt | 57 | i | i
COCCN1C(=O)Cc2c1nc(N)c1c(N)nc(N3CCN(c4ccc(F)cc4)CC3)c(C#N)c21 | i | i | i | i | nt | nt
COC(=O)C1=C(COc2ccccc2)NC(=O)NC1c1ccc(Cl)cc1 (stereo not given) | nt | i | i | i | nt | nt
O=C(c1cc2c(=O)n3ccccc3nc2s1)N1CCN(Cc2ccc3c(c2)OCO3)CC1 | nt | i | i | i | nt | nt
COC(=O)COc1ccc(-c2ccc(F)cc2)cc1C=O | i | i | i | 13.4 | i | i
COc1ccccc1/C=C/C(=O)OCC(=O)NCCC1=CCCCC1 | i | i | i | i | nt | nt
O=C(O)c1cc2ccc3ccccc3c2oc1=O | nt | i | i | 31 | 79 | 82
CCCCc1cc(=O)oc2c(CN(CC)CC)c(O)c(Cl)cc12 | nt | i | i | 63.4 | 70.2 | 70.7
CC(=O)Nc1cccc(-c2cc3c(c4c2ccn4C)C2CCC3O2)c1 (stereo not given) | nt | nt | nt | i | nt | nt
CCCCN(C(=O)NC(=O)Nc1ccc(C)cn1)S(C)(=O)=O | nt | i | i | 18.9 | i | i
COc1ccc(OCc2nnc(SCC(=O)N3C(C)CCCC3C)o2)cc1 (stereo not given) | i | i | i | i | nt | nt
COc1ccc(OC)c2c1C(=O)CC2C (stereo not given) | nt | nt | nt | 43 | 49 | 49
N#Cc1c(N)n(CCc2ccc(F)cc2)c2nc3ccccc3nc12 | nt | i | i | 32 | i | i
CCOC(=O)c1c(-c2ccccc2)oc2ccc(OC(C)=O)cc12 | i | i | i | i | nt | nt
O=C(N[C@@H](Cc1cccnc1)C(=O)N1CCC[C@H]1C(=O)NCCc1ccccc1Cl)C1CC1 | nt | nt | nt | i | nt | nt
CN(C)CCN[C@H]1CCC2C3CC=C4C[C@@H](O)CC[C@]4(C)C3CC[C@@]21C (stereo not given in full) | i | i | i | i | nt | nt
SMILES | Neddylation inh | proCasp3 act | proCasp7 act | proKLK7 act | KLK7 act conf | EDANS interfere
COc1ccc2sc(-c3ccc(S(C)(=O)=O)cc3)c(C(=O)NCCc3c[nH]c4ccccc34)c2c1 | i | i | i | i | nt | nt
Cc1ccccc1-n1c(-c2ccc(Cl)cc2)cnc1SCC(=O)NC1CCS(=O)(=O)C1 (stereo not given) | i | i | i | i | nt | nt
CN1CCN(C(=O)c2cccc(-c3cccc4nccn34)c2)CC1 | i | nt | nt | i | nt | nt
CCOC(=O)C(=NC(C)CC)NNc1ccc(Br)cc1 (stereo not given) | i | i | i | 16 | 24 | 26
CC(C)N=C(NS(=O)(=O)c1ccc(Br)cc1)c1ccc(Cl)cc1 | i | i | i | i | nt | nt
O=C(COc1ccccc1)Nc1cccc(-c2cn3cccnc3n2)c1 | nt | i | i | i | nt | nt
Cc1ccc(S(=O)(=O)N[C@H](C(=O)Oc2ccc3c(C(F)(F)F)cc(=O)oc3c2)c2ccccc2)cc1 | nt | i | i | nt | nt | nt
CCn1nc2cc(C(=O)NCCc3cccs3)ccc2c1OC | nt | i | i | 18 | i | i
